Compound activity from PubChem BioAssay.
An excerpt weighted towards active compounds, which were near 3.5% of everything screened.
RGS4 pot = potentiators or activators of RGS4; 0.92% of 310,000 active; HEK293 M3R/inducible RGS4, carbachol calcium flux Fluo4; stronger effect = lower value; B-score at 10 µM;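 active = B-score of the integrated calcium signal more than 4 SD below the library mean, with starting fluorescence not abnormally high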;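 note: negative B-score means reduced calcium response which marks RGS4 activation or potentiation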
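Reagent: ECmax carbachol challenge; Test system: M3R-expressing HEK293 line, RGS4 induced by doxycycline; Schedule: overnight RGS4 induction, 30 min dye load 37 °C, 20 min compound RT; Detection: calcium dye Fluo4 fluorescence; Read-out: Agonist-evoked peak-minus-minimum fluorescence over baseline, integrated ratio, B score.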
MrgX1 PAM = allosterically activates human MrgX1 receptor signaling; 0.63% of 310,000 active; B-score at 10 µM; MrgX1-HEK293, Fluo-4 calcium flux, FDSS; stronger effect = higher value;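 active = plate-corrected calcium response at least 3 library SD above typical, normal starting fluorescence, not activating the receptor alone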;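 note: compound read alongside a low EC10 to EC30 dose of BAM8-22 agonist; peak minus trough fluorescence over baseline measured at the second addition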
Target sequence (Q96LB2 whole entry, looked up): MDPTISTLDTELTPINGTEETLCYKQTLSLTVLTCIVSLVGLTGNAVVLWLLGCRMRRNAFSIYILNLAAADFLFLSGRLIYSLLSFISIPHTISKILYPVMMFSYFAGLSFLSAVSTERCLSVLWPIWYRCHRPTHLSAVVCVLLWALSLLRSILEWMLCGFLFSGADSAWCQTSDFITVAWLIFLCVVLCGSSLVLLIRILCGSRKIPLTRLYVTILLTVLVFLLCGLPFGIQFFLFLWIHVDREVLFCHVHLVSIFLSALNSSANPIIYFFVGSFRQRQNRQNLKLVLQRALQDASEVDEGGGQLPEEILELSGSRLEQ
MrgX1 antag = antagonists of human MrgX1 receptor; MRGX1-HEK293 calcium flux, Fluo-4, BAM8-22 antagonism; stronger effect = lower value; B-score at 10 µM; 1.3% of 310,000 active;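 active = calcium-response B-score plate-corrected more than 3 library SD below zero, starting fluorescence within 5 deviations, no agonist response on first addition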;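 note: peak minus trough fluorescence over baseline after final BAM8-22 challenge near maximal dose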
RGS4 block = inhibitors of human RGS4; P49798; HEK293 M3R/RGS4 inducible, Fluo-4 calcium flux; stronger effect = higher value; triggered by carbachol at its EC20; B-score at 10 µM; 0.45% of 310,000 active; AID 463165;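 active = B-score, a plate-corrected calcium signal, over three deviations above library mean, with baseline fluorescence within five deviations of library mean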;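 note: RGS4 expression induced by doxycycline in cells with stable M3 receptor; B-score is computed from the integrated fluorescence ratio over baseline after carbachol; higher B-score means a larger calcium signal and so more RGS4 inhibition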
Target sequence (P49798 whole entry, looked up): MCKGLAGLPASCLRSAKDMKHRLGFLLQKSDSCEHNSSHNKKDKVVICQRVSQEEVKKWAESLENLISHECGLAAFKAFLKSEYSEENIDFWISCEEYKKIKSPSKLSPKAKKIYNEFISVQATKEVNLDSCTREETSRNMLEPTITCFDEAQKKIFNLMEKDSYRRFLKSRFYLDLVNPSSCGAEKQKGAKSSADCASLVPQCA
MrgX1 ag = agonists of human MrgX1 receptor | Q96LB2 | MrgX1-HEK293 cells, Fluo-4 calcium fluorescence, agonist mode; stronger effect = higher value | B-score at 10 µM | 0.44% of 310,000 active | AID 588627;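 active = calcium response B-score plate-corrected fluorescence ratio at least 3 library SD, with starting fluorescence B-score inside 5 SD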
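Material: HEK293 cells stably expressing human MrgX1 receptor | Quantity: 15,000 cells per well | Times: Cells plated overnight, dye loaded 0.5 h 37 °C, 0.5 h room temperature | Measured by: Kinetic Fluo-4 NW fluorescence of intracellular calcium | Control set: Positive and negative controls per plate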
The depositor's hits bear a star; i = inactive; . = not tested or not shown.

SMILES | RGS4 pot | MrgX1 PAM | MrgX1 antag | RGS4 block | MrgX1 ag
COC(CNC(=O)[C@H](CSCc1ccccc1)N1Cc2ccccc2C1=O)OC | i | 8.2* | i | i | i
CCC(C)n1c(=S)[nH]c2c(sc3ccc([N+](=O)[O-])cc32)c1=O (stereo not given) | i | 9.2* | i | i | i
Cc1ccc(N(CCC#N)C(=O)COC(=O)c2ccccc2SCC(=O)N2CCCC2)cc1 | i | i | i | i | i
CN1CCC(OC(=O)c2ccccc2Cl)CC1 | -7.2* | i | i | i | i
COc1ccccc1N(CC(=O)NCCSCc1ccc(C)cc1)S(=O)(=O)c1ccccc1 | -10* | i | i | i | i
Cc1cc2c(cc1C)CN(c1ccccc1)C2 | i | i | i | i | i
O=c1c(C(c2ccccc2)c2c(O)sc3ccccc3c2=O)c(O)sc2ccccc12 | i | i | -4.6* | i | i
CN1CCN(c2ccc(NC(=O)c3ccc(Oc4ccccc4)cc3)cc2)CC1 | -7.7* | i | i | i | i
Cc1cc(C)c(C#N)c(SCc2c(F)cccc2[N+](=O)[O-])n1 | i | i | -5.7* | i | i
NC(=O)c1ccc[n+]([C@H]2O[C@@H](COP(=O)([O-])OP(=O)(O)OC[C@H]3O[C@@H](n4cnc5c(N)ncnc54)[C@H](O)[C@@H]3O)[C@H](O)[C@@H]2O)c1 | . | i | i | . | 34*
CC(=O)NNC(=S)NC(=O)C(c1ccccc1)c1ccccc1 | i | i | i | i | 35*
O=[N+]([O-])c1ccc(N=Cc2ccc(Br)c([N+](=O)[O-])c2)cc1 | i | i | i | i | 34*
Cc1ccccc1C(=O)Nc1ccc2c(c1)nc(CCNC(=O)c1ccco1)n2C | i | i | i | i | i
O=C(CSc1ccccc1)NCC1(N2CCOCC2)CCCCC1 | i | i | i | i | i
COc1cccc(N/C(SC)=C(/C#N)C(=O)NCc2cccs2)c1 | -7.5* | i | i | i | i
CC(C)(C)c1cc(/C=N/NC(=O)C[n+]2ccccc2)cc(C(C)(C)C)c1O | -7* | i | i | i | i
Cc1ccc(-c2nnc3n2CCCCC3)cc1 | i | i | i | i | i
Cc1cc2oc(=O)cc(CN3CCc4ccccc43)c2cc1Cl | i | i | i | i | 54*
Nc1n[nH]c(CO)n1 | i | i | i | i | i
Cc1ccc(CN2CCN(Cc3ccc4cc(F)ccc4n3)CC2CCO)o1 (stereo not given) | i | i | i | i | i
CC(C)(C)NC(=O)C(c1ccncc1)N(C(=O)Cn1nnc(-c2ccc(F)cc2)n1)c1ccc(F)cc1 (stereo not given) | i | i | -5.6* | i | i
COc1cc(CN2CCN(CC3CC3)CC2CCO)cc(OC)c1 (stereo not given) | i | i | i | i | i
COC(=O)c1ccc(CN2CCC(CO)(CCOc3ccccc3)CC2)cc1 | -7* | i | i | i | i
CCC1CCCCN1S(=O)(=O)c1ccc(C(=O)Nc2nnc(-c3ccccc3Cl)o2)cc1 (stereo not given) | i | i | i | i | 38*
COc1ccc(OC)c(CCNC(=O)CCn2nc(C)c3c(C)n(-c4ccccc4)nc3c2=O)c1 | i | i | i | i | i
SMILES | RGS4 pot | MrgX1 PAM | MrgX1 antag | RGS4 block | MrgX1 ag
C/C(=N/NC(=O)CSc1nc2ccccc2n1C)c1ccc(O)cc1 | i | i | -4.9* | i | i
C(#Cc1ccccc1)C[N+]1(CC#Cc2ccccc2)CCCCC1 | -8.6* | i | i | i | i
O=[N+]([O-])c1ccccc1CNC1CCCc2ccccc21 (stereo not given) | i | i | i | i | i
O=C(NS(=O)(=O)c1ccccc1)c1ccccc1 | i | i | i | i | i
CC1(C)Cc2c(cnn2-c2cccc(F)c2)C(NC(=O)c2ccc[n+]([O-])c2)C1 (stereo not given) | i | i | i | i | i
Cc1csc(N/N=C/c2ccccc2F)n1 | i | i | i | i | i
COc1ccc(S(=O)(=O)n2cccc2)cc1 | i | i | i | i | i
CC1(C)COCN1S(=O)(=O)c1ccc(C(=O)Nc2nnc(-c3ccc(Cl)s3)o2)cc1 | i | i | i | i | 80*
COc1c(Cl)cc(Cl)cc1/C=C/C(=O)c1ccc(NC(=O)c2cccs2)cc1 | i | i | i | i | i
Cc1ccc(S(=O)(=O)c2nnn3c2nc(NC2CCN(Cc4ccccc4)CC2)c2ccccc23)cc1C | i | 8.3* | -11* | i | i
Cc1cccc(OCc2nnc(SCC(=O)Nc3cccc(C(=O)N4CCOCC4)c3)o2)c1C | i | i | i | i | i
O=C(CNC(=O)Cc1ccccc1)NCC(=O)OCC(=O)c1ccc(F)cc1 | i | i | i | i | i
COc1ccc(N2CCN(Cc3cc(=O)c(OCC(=O)Nc4ccccc4)co3)CC2)cc1 | i | i | i | i | i
CCCc1c(-c2ccc(O)cc2)nn(-c2ccc(O)cc2)c1-c1ccc(O)cc1 | i | i | i | i | i
O=C(CCN1CCN(C/C=C/c2ccccc2)CC1)Nc1ccccc1 | i | i | i | i | i
Cn1cccc1CNCC(O)c1ccccc1 (stereo not given) | i | i | i | i | i
Cc1ccc(C(=O)NCC(c2ccc(F)cc2)N2CCOCC2)cc1 (stereo not given) | i | i | i | i | i
O=C1CCCC(O)=C1N=Nc1ccc(C(=O)O)cc1 | i | i | i | i | i
COc1ccc([C@@H]2CC=C(C(=O)O)CN2S(=O)(=O)c2ccc(Cl)cc2)cc1 | . | 8* | i | . | i
CCOC(=O)C1(Cc2ccc(OC)cc2)CCN(C(=O)CCc2cccnc2)CC1 | i | i | i | i | i
CCCn1c(SCC(=O)N2N=C3/C(=C/c4ccc(OC)cc4)CCCC3C2c2ccc(OC)cc2)n[nH]c1=O (stereo not given) | i | i | -5.1* | i | i
CCOC(=O)c1ccccc1OCc1cc(/C=N/NC(=O)c2cccnc2)ccc1OC | -7.9* | i | i | i | i
COc1ccc(NC2SC(=O)N(C)C2=O)cc1 (stereo not given) | i | i | i | i | i
Cc1cccc(NC(=O)c2cccnc2)c1 | i | i | i | i | i
